For 13 compounds, MIC results are on record in ChEMBL document CHEMBL3272355, “Structure--activity relationships in cephalosporins prepared from penicillins. 1. 7beta-Acylamino derivatives of 3-benzyl- and 3-(3-pyridylmethyl)ceph-3-em-4-carboxylic acids” (1977).

Assay [1] relates to Staphylococcus aureus. The assay is described as follows: Antibacterial activity against Staphylococcus aureus Oxford assessed as growth inhibition after 18 hrs by serial dilution method. It counts as functional. The essentials: (§1)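 Agar dilution MIC: serial dilutions in nutrient agar, each spot-inoculated with 0.001 mL of undiluted overnight broth culture. MIC read after 18 h incubation at 37 °C.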

Assay [2] has as its system Staphylococcus aureus. Briefly: Antibacterial activity against beta-lactamase producing benzylpenicillin-resistant Staphylococcus aureus Russell assessed as growth inhibition after 18 hrs by serial dilution method. Format: functional.
The test system of assay [3] is Escherichia coli. The assay is described as follows: Antibacterial activity against Escherichia coli assessed as growth inhibition after 18 hrs by serial dilution method. It counts as functional. The essentials:
as §1

In assay [4] the test system is Salmonella typhi. Briefly: Antibacterial activity against Salmonella typhi assessed as growth inhibition after 18 hrs by serial dilution method. Format: functional, Salmonella enterica subsp. enterica serovar Typhi. Particulars: Salmonella enterica.
Assay [5] relates to Shigella sonnei. Briefly: Antibacterial activity against Shigella sonnei assessed as growth inhibition after 18 hrs by serial dilution method. Format: functional. The method in brief:
as §1

Assay [6] relates to Klebsiella aerogenes. Briefly: Antibacterial activity against Klebsiella aerogenes assessed as growth inhibition after 18 hrs by serial dilution method. Format: functional. The essentials:
as §1

Assay [7] relates to Proteus mirabilis. Briefly: Antibacterial activity against Proteus mirabilis assessed as growth inhibition after 18 hrs by serial dilution method. It counts as functional. The method in brief: as §1

Values after ≈ are worked out from the molar mass of the structure shown. Bounds are passed on as bounds.

In the case of `N[C@@H](C(=O)N[C@@H]1C(=O)N2C(C(=O)O)=C(Cc3ccccc3)CS[C@H]12)c1ccccc1`, the MIC – broadly, the least concentration at which growth counts as inhibited – stood at 0.1 µg/mL (≈ 0.236 µM) in assay [1]; 2.5 µg/mL (≈ 5.9 µM) in assay [2]; 25 µg/mL (≈ 59 µM) in assay [3]; 25 µg/mL (≈ 59 µM) in assay [4]; 25 µg/mL (≈ 59 µM) in assay [5]; 25 µg/mL (≈ 59 µM) in assay [6]. Besides, the MIC in assay [7] came to 50 µg/mL (≈ 118 µM).

On to `N[C@@H](C(=O)N[C@@H]1C(=O)N2C(C(=O)O)=C(Cc3cccnc3)CS[C@H]12)c1ccccc1`, for which the MIC in assay [1] is 0.25 µg/mL (≈ 0.589 µM); in assay [2], 2.5 µg/mL (≈ 5.89 µM); in assay [3], 2.5 µg/mL (≈ 5.89 µM); in assay [4], 1.25 µg/mL (≈ 2.94 µM); in assay [5], 2.5 µg/mL (≈ 5.89 µM); in assay [6], 2.5 µg/mL (≈ 5.89 µM). Also, the MIC in assay [7] worked out at 5 µg/mL (≈ 11.8 µM).

For `O=C(Cc1cccs1)N[C@@H]1C(=O)N2C(C(=O)O)=C(Cc3ccccc3)CS[C@H]12`, the minimum inhibitory concentration (MIC) was 0.05 µg/mL (≈ 0.121 µM) in assay [1]; 10 µg/mL (≈ 24.1 µM) in assay [2]; 200 µg/mL (≈ 482 µM) in assay [3]; 200 µg/mL (≈ 482 µM) in assay [4]; 200 µg/mL (≈ 482 µM) in assay [5]; over 200 µg/mL in assay [6]. Besides, in assay [7], the MIC is over 200 µg/mL.

Consider `CC(=O)N[C@@H]1C(=O)N2C(C(=O)O)=C(Cc3ccccc3)CS[C@H]12`, for which the MIC in assay [1] was 0.5 µg/mL (≈ 1.5 µM); in assay [2], 2.5 µg/mL (≈ 7.52 µM); in assay [3], over 500 µg/mL; in assay [4], 500 µg/mL (≈ 1500 µM); in assay [5], over 500 µg/mL; in assay [6] it was over 500 µg/mL. For the same compound, the MIC in assay [7] was over 500 µg/mL.

Turning to `O=C(O)C1=C(Cc2ccccc2)CS[C@@H]2[C@H](NC(=O)C(F)(F)F)C(=O)N12`, the MIC was 2.5 µg/mL (≈ 6.47 µM) in assay [1]; 12.5 µg/mL (≈ 32.4 µM) in assay [2]; over 500 µg/mL in assay [3]; over 500 µg/mL in assay [4]; over 500 µg/mL in assay [5]; over 500 µg/mL in assay [6]. Further, the MIC in assay [7] came to 500 µg/mL (≈ 1290 µM).

Turning to `N#CCC(=O)N[C@@H]1C(=O)N2C(C(=O)O)=C(Cc3ccccc3)CS[C@H]12`, the MIC is 0.12 µg/mL (≈ 0.336 µM) in assay [1]; 0.5 µg/mL (≈ 1.4 µM) in assay [2]; 500 µg/mL (≈ 1400 µM) in assay [3]; 250 µg/mL (≈ 700 µM) in assay [4]; 500 µg/mL (≈ 1400 µM) in assay [5]; over 500 µg/mL in assay [6]. Moreover, the minimal inhibitory concentration (MIC) in assay [7] is over 500 µg/mL.

For `O=C(COc1ccccc1)N[C@@H]1C(=O)N2C(C(=O)O)=C(Cc3ccccc3)CS[C@H]12`, the MIC in assay [1] was 0.02 µg/mL (≈ 0.0471 µM); in assay [2] it was 0.12 µg/mL (≈ 0.283 µM); in assay [3], over 500 µg/mL; in assay [4] it was over 500 µg/mL; in assay [5] it was over 500 µg/mL; in assay [6], over 500 µg/mL. Also, in assay [7], the MIC turned out to be 500 µg/mL (≈ 1180 µM).

With `CCSCC(=O)N[C@@H]1C(=O)N2C(C(=O)O)=C(Cc3ccccc3)CS[C@H]12`, the MIC in assay [1] was 0.12 µg/mL (≈ 0.306 µM); in assay [2], 1.25 µg/mL (≈ 3.18 µM); in assay [3], over 125 µg/mL; in assay [4], 125 µg/mL (≈ 318 µM); in assay [5], over 125 µg/mL; in assay [6] it was over 125 µg/mL. Moreover, in assay [7], the MIC is over 125 µg/mL.

`O=C(O)CSCC(=O)N[C@@H]1C(=O)N2C(C(=O)O)=C(Cc3ccccc3)CS[C@H]12`: the MIC was 5 µg/mL (≈ 11.8 µM) in assay [1]; 25 µg/mL (≈ 59.2 µM) in assay [2]; over 500 µg/mL in assay [3]; 250 µg/mL (≈ 592 µM) in assay [4]; 250 µg/mL (≈ 592 µM) in assay [5]; over 500 µg/mL in assay [6]. Besides, in assay [7], the MIC stood at 125 µg/mL (≈ 296 µM).

`O=C(O)C1=C(Cc2ccccc2)CS[C@@H]2[C@H](NC(=O)[C@H](O)c3ccccc3)C(=O)N12`: the MIC in assay [1] is 0.12 µg/mL (≈ 0.283 µM); in assay [2] it was 12.5 µg/mL (≈ 29.4 µM); in assay [3], 125 µg/mL (≈ 294 µM); in assay [4] it was 50 µg/mL (≈ 118 µM); in assay [5], 50 µg/mL (≈ 118 µM); in assay [6], 50 µg/mL (≈ 118 µM). For the same compound, in assay [7], the MIC was over 500 µg/mL.

For the compound `O=C(O)C1=C(Cc2ccccc2)CS[C@@H]2[C@H](NC(=O)C(C(=O)Oc3ccccc3)c3ccccc3)C(=O)N12` (stereo partly specified), the MIC is 2.5 µg/mL (≈ 4.73 µM) in assay [1]; 25 µg/mL (≈ 47.3 µM) in assay [2]; over 100 µg/mL in assay [3]; over 100 µg/mL in assay [4]; over 100 µg/mL in assay [5]; over 100 µg/mL in assay [6]. The MIC in assay [7] was 50 µg/mL (≈ 94.6 µM).

Regarding `O=C(Cc1ccncc1)N[C@@H]1C(=O)N2C(C(=O)O)=C(Cc3ccccc3)CS[C@H]12`, the MIC in assay [1] turned out to be 0.05 µg/mL (≈ 0.122 µM); in assay [2], 5 µg/mL (≈ 12.2 µM); in assay [3] it was 50 µg/mL (≈ 122 µM); in assay [4], 50 µg/mL (≈ 122 µM); in assay [5] it was 50 µg/mL (≈ 122 µM); in assay [6] it was 100 µg/mL (≈ 244 µM). For the same compound, the MIC in assay [7] turned out to be 100 µg/mL (≈ 244 µM).

In the case of `O=C(CSc1ccncc1)N[C@@H]1C(=O)N2C(C(=O)O)=C(Cc3ccccc3)CS[C@H]12`, the MIC in assay [1] is 0.05 µg/mL (≈ 0.113 µM); in assay [2] it was 2.5 µg/mL (≈ 5.66 µM); in assay [3] it was 250 µg/mL (≈ 566 µM); in assay [4], 250 µg/mL (≈ 566 µM); in assay [5], 250 µg/mL (≈ 566 µM); in assay [6] it was over 500 µg/mL. Moreover, the MIC in assay [7] was found to be 250 µg/mL (≈ 566 µM).
